This is an account of results in ChEMBL document CHEMBL4390639, “Design, Synthesis, and Biological Evaluation of Novel Allosteric Protein Disulfide Isomerase Inhibitors” (J Med Chem, 2019).

The target of assay [1] is T1, Protein disulfide-isomerase (Homo sapiens, UniProt P07237). Description: Inhibition of recombinant human N-terminal His-tagged PDI expressed in Escherichia coli BL21 (DE3) pLysS assessed as reduction in enzyme-mediated bovine insulin aggregation.
Assay [2] is described as follows: Cytotoxicity against human NU04 cells assessed as inhibition of cell growth measured after 72 hrs by MTT assay. The class given is functional, cell-based. The conditions noted are these: Homo sapiens, 72 h; read-out: IC50. An outline of the steps: (§1)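 A172 and NU04 cells were seeded at 4000 cells/well and U87MG at 5000 cells/well, incubated overnight at 37 °C, 5% CO2, then exposed to compound or vehicle for 72 h. MTT (3 mg/mL) was added for 4 h, formazan was dissolved in DMSO, and absorbance was read at 570 nm. IC50 came from nonlinear regression; mean ± SD of at least three experiments.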
(Formazan colour is commonly taken as a measure of viable cells.)

For the next assay, the system named is A 172. Description: Cytotoxicity against human A172 cells assessed as inhibition of cell growth measured after 72 hrs by MTT assay. Format: functional, cell-based. To be noted: Homo sapiens, A 172, 72 h; read-out: IC50. An outline of the steps:
as §1

The subject of assay [3] is U-87 MG. As to the kind of experiment: Cytotoxicity against human U87MG cells assessed as inhibition of cell growth measured after 72 hrs by MTT assay. The conditions noted are these: Homo sapiens, U-87 MG, 72 h; read-out: IC50. Format: functional, cell-based, U-87MG ATCC. The method in brief: as §1
Assay [4] relates to U-87 MG. As to the kind of experiment: Cytotoxicity against human U87MG cells assessed as inhibition of cell proliferation at <IC50 measured after 72 hrs by MTT assay relative to control. The class given is functional, U-87MG ATCC.
Assay [5] concerns U-87 MG. Description: Cytotoxicity against human U87MG cells assessed as inhibition of cell proliferation at <IC50 treated for 24 hrs and measured after 10 days by colony formation assay relative to control.
The target of assay [6] is T1, Protein disulfide-isomerase. Description: Inhibition of recombinant human N-terminal His-tagged PDI expressed in Escherichia coli BL21 (DE3) pLysS at 100 uM measured after 1 hr by ANS dye based fluorescence spectra analysis. An outline of the steps: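 ANS spectral scan: PDI incubated with 100 μM compounds or matching DMSO in TBS for 1 h at 37 °C. ANS then added and incubated 20 min at 25 °C in the dark. Fluorescence spectrum recorded with excitation 370 nm, emission 400–700 nm.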
Target sequence in this assay (P07237 18-508 limits assumed): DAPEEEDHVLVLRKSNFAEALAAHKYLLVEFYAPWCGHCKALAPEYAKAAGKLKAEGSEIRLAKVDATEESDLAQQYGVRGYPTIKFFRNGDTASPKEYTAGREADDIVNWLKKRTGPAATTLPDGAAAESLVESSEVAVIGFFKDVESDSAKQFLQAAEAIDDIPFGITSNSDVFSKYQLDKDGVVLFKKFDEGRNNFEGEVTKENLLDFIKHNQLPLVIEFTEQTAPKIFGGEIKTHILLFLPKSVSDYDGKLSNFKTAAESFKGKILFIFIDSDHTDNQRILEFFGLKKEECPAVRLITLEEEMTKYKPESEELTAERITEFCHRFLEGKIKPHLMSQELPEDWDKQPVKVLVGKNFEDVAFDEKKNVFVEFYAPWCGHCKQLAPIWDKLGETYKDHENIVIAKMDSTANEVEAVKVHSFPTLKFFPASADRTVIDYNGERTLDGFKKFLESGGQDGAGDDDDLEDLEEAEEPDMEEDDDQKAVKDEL

The term IC50 denotes the concentration that inhibits the measured activity by half.

Activity calls are given as the source filed them. The calls are words filed in the database; no cut-off is given here. A value given as a limit tells only on which side of the number the result lay.

As for `N#Cc1cccc(/C=C/C(=O)c2ccc(N3CCCCC3)cc2)c1`, the IC50 in assay [1] is above 500 µM.
Consider `CCCN(CCC)S(=O)(=O)c1ccc(C(=O)/C=C/c2cccc(C#N)c2)cc1`, for which the IC50 was determined as 26.6 µM in assay [2], 35 µM with A 172, 25.6 µM with U-87 MG [3] and 0.82 µM in assay [1]. In addition, the “inhibition (INH)” value in the assay with U-87 MG [4] is above 50%.
For the molecule `CCCCN(CCCC)S(=O)(=O)c1ccc(C(=O)/C=C/c2cccc(C#N)c2)cc1`, the IC50 stood at 15.5 µM in assay [2], 67.3 µM with A 172, 17 µM in the assay on U-87 MG [3] and 1.34 µM in assay [1]. In addition, in the assay on U-87 MG [4], the “inhibition (INH)” value is on record as above 50%.
As to `N#Cc1ccc(/C=C/C(=O)c2ccc(O)c(F)c2)cc1`, the IC50 in assay [2] came to 15.8 µM; with A 172 it was 28.4 µM; with U-87 MG [3] it was 29 µM; in assay [1], 0.21 µM. For the same molecule, the “inhibition (INH)” value in the assay with U-87 MG [4] was above 50%.
With `COC(=O)c1cccc(/C=C/C(=O)c2ccc(O)c(C(F)(F)F)c2)c1`, the IC50 was found to be 10.3 µM in assay [2], 35 µM with A 172, 11.6 µM in the assay on U-87 MG [3] and 0.49 µM in assay [1]. Also, in the assay with U-87 MG [5], the “inhibition (INH)” value is above 50%.
`N#Cc1cccc(/C=C/C(=O)c2ccc(B(O)O)cc2)c1`: the IC50 in assay [2] came to 13 µM; in the assay with A 172 it was 20.2 µM; in the assay with U-87 MG [3], 24.3 µM; in assay [1] it was 0.83 µM. The “inhibition (INH)” value in the assay on U-87 MG [4] is above 50%.
As for `O=C(/C=C/c1cccc(O)c1)c1ccc(OC(=O)c2cccs2)cc1`, the IC50 in assay [1] turned out to be 1.75 µM.
Still for that read-out and setting: next, `N#Cc1ccc(/C=C/C(=O)c2ccc(F)cc2O)cc1`: 1.8 µM.
Take `COC(=O)c1cccc(/C=C/C(=O)c2ccc(CO)c(Br)c2)c1`: the IC50 turned out to be 17.2 µM in assay [2], 20.6 µM with A 172, 13.6 µM in the assay with U-87 MG [3] and 0.13 µM in assay [1]. Moreover, the “inhibition (INH)” value in the assay on U-87 MG [5] is on record as above 50%.
For `O=C(/C=C/c1cccc(C(F)(F)F)c1)c1ccc(O)cc1`, in assay [1], the IC50 was 1.56 µM.
The same measure, in the same setting: to `COc1ccc(/C=C/C(=O)c2ccc(NC(=O)c3cccs3)cc2)cc1` belongs above 500 µM.
Still for that read-out and setting: next, `COc1ccc(C(=O)/C=C/c2cccc(C(=O)O)c2)cc1O`: above 100 µM.
The same measure, in the same setting: next, `N#Cc1ccc(/C=C/C(=O)c2ccc(F)c(O)c2)cc1`: 1.83 µM; `N#Cc1cccc(/C=C/C(=O)c2ccc(Br)cc2)c1`: 1.66 µM.
Regarding `N#Cc1cccc(/C=C/C(=O)c2ccc(O)c(C(F)(F)F)c2)c1`, the IC50 in assay [1] turned out to be 2 µM.
Turning to `N#Cc1cccc(/C=C/C(=O)c2cccc(O)c2)c1`, in assay [1], the IC50 amounted to 1.87 µM.
As for `O=C(/C=C/c1cccc(C(F)(F)F)c1)c1cnccn1`, the IC50 in assay [1] worked out at 9.57 µM.
Same read-out and setting: next, `COc1ccc(/C=C/C(=O)c2ccc(O)cc2)cc1`: 1.74 µM.
On to `O=C(/C=C/c1ccc(-n2cnc3ccccc32)cc1)c1cccc(O)c1`, for which the IC50 in assay [2] is 9.9 µM; in the assay on A 172, 10.7 µM; in the assay on U-87 MG [3] it was 10.8 µM; in assay [1] it was 0.23 µM. Also, in the assay with U-87 MG [4], the “inhibition (INH)” value is given as above 50%.
Regarding `O=C(/C=C/c1ccc(Br)cc1)c1cccc(O)c1`, the IC50 in assay [2] amounted to 26.2 µM; in the assay on A 172, 67.8 µM; with U-87 MG [3], 76.3 µM; in assay [1], 0.4 µM. The “inhibition (INH)” value in the assay on U-87 MG [5] is on record as above 50%.
`COc1ccc(C(=O)/C=C/c2cccc(C#N)c2)cc1O`: the IC50 in assay [1] was determined as 10.9 µM.
As to `O=C(/C=C/c1cccc(O)c1)c1ccccc1O`, the inhibition entry in assay [1] is “inactive”.
Consider `O=C(/C=C/c1ccc(B(O)O)cc1)c1ccccc1`, for which the IC50 in assay [2] is 22.9 µM; in the assay on A 172, 32.1 µM; in the assay with U-87 MG [3] it was 31.2 µM; in assay [1], 1.25 µM. Also, the “inhibition (INH)” value with U-87 MG [4] is above 50%.
For the molecule `COC(=O)c1cccc(/C=C/C(=O)c2ccc(NS(=O)(=O)c3ccc([N+](=O)[O-])cc3)cc2)c1`, the IC50 in assay [1] was above 100 µM.
Consider `O=C(/C=C/c1ccc(O)cc1)c1ccccc1O`, for which the inhibition result in assay [1] is “inactive”.
`O=C(/C=C/c1cccc(O)c1)c1ccc(NS(=O)(=O)c2cccs2)cc1`: the IC50 in assay [1] was 11.1 µM.
As for `O=C(O)c1cccc(/C=C/C(=O)c2ccc(O)c(F)c2)c1`, the IC50 in assay [1] was found to be 9.1 µM.
`N#Cc1cccc(/C=C/C(=O)c2ccc(S(=O)(=O)Nc3ccccc3)cc2)c1`: the IC50 in assay [2] is 18.7 µM; in the assay with A 172 it was 28.9 µM; in the assay on U-87 MG [3], 48.5 µM; in assay [1], 1.11 µM. Further, the “inhibition (INH)” value with U-87 MG [4] is above 50%.
With `Nc1ccc(C(=O)/C=C/c2cccc(C(=O)O)c2)cc1`, the IC50 in assay [1] is above 100 µM.
Consider `CCCCN(CCCC)S(=O)(=O)c1ccc(C(=O)/C=C/c2cccc(C(=O)OC)c2)cc1`, for which the IC50 in assay [1] is above 100 µM.
As for `O=C(/C=C/c1ccc(C(F)(F)F)cc1)c1ccc(O)cc1`, the IC50 in assay [1] came to 2.56 µM.
The same measure, in the same setting: next, `CCCN(CCC)S(=O)(=O)c1ccc(C(=O)/C=C/c2cccc(C(=O)OC)c2)cc1`: above 100 µM.
As to `N#Cc1cccc(/C=C/C(=O)c2ccc(NS(=O)(=O)c3ccc([N+](=O)[O-])cc3)cc2)c1`, in assay [1], the IC50 was found to be 8.51 µM.
The same measure, in the same setting: to `CC1(C)OB(c2ccc(/C=C/C(=O)c3ccccc3)cc2)OC1(C)C` belongs 2.2 µM; to `N#Cc1cccc(/C=C/C(=O)c2ccc(Cl)c(F)c2)c1`, above 500 µM.
On to `CCN(CC)S(=O)(=O)c1ccc(C(=O)/C=C/c2cccc(O)c2)cc1`, for which the IC50 in assay [2] was 19.2 µM; in the assay on A 172, 31.2 µM; with U-87 MG [3], 40.7 µM; in assay [1], 1.29 µM. In addition, in the assay with U-87 MG [5], the “inhibition (INH)” value is above 50%.
As for `O=C(/C=C/c1ccccc1O)c1ccccc1O`, in assay [1], the inhibition result is “inactive”.
In the case of `COc1cccc(C(=O)/C=C/c2cccc(C#N)c2)c1`, the IC50 in assay [1] turned out to be 8.13 µM.
In the case of `O=C(O)c1cccc(/C=C/C(=O)c2cccc(O)c2)c1`, the IC50 in assay [1] was found to be 10.2 µM.
Still for that read-out and setting: to `COC(=O)c1cccc(/C=C/C(=O)c2ccc(OC)c(O)c2)c1` belongs 47.8 µM.
The same measure, in the same setting: to `N#Cc1cccc(/C=C/C(=O)c2ccc(F)cc2O)c1` belongs 2.37 µM.
As to `COC(=O)c1cccc(/C=C/C(=O)c2ccc(O)cc2)c1`, the IC50 in assay [2] came to 30.6 µM; in the assay on A 172, 32.3 µM; with U-87 MG [3] it was 28.8 µM; in assay [1], 0.4 µM. The “inhibition (INH)” value in the assay on U-87 MG [4] was above 50%.
As to `COc1cc(C(=O)/C=C/c2cccc(C#N)c2)ccc1O`, in assay [1], the IC50 came to 2.72 µM.
As to `O=C(O)c1cccc(/C=C/C(=O)c2ccc(NS(=O)(=O)c3ccc([N+](=O)[O-])cc3)cc2)c1`, the IC50 in assay [1] came to 4 µM.
On the same count and under the same terms, to `N#Cc1cccc(/C=C/C(=O)c2ccc(N3CCOCC3)cc2)c1` belongs above 500 µM.
On the same count and under the same terms, next, `N#Cc1cccc(/C=C/C(=O)c2ccc(N)cc2)c1`: above 500 µM.
On the same count and under the same terms, next, `COc1ccc(C(=O)/C=C/c2cccc(C#N)c2)cc1OC`: above 100 µM; `O=C(/C=C/c1ccccc1C(F)(F)F)c1ccc(O)cc1`: 1.67 µM; `O=C(/C=C/c1cccc(O)c1)c1ccc(NC(=O)c2cccs2)cc1`: 5.74 µM.
For `O=C(O)c1cccc(/C=C/C(=O)c2ccc(O)c(C(F)(F)F)c2)c1`, the IC50 in assay [1] stood at 4.09 µM.
Take `N#Cc1cccc(/C=C/C(=O)c2cnccn2)c1`: the inhibition result in assay [6] is “inactive”. In addition, the IC50 in assay [1] was above 500 µM.
Turning to `N#Cc1ccc(/C=C/C(=O)c2ccc(O)c(C(F)(F)F)c2)cc1`, the IC50 in assay [2] came to 10.4 µM; in the assay on A 172 it was 33.7 µM; in the assay with U-87 MG [3], 26.4 µM; in assay [1], 1.11 µM. Moreover, the “inhibition (INH)” value in the assay with U-87 MG [4] is recorded as above 50%.
Turning to `N#Cc1ccc(/C=C/C(=O)c2ccc(O)cc2)cc1`, the IC50 in assay [2] worked out at 12.8 µM; in the assay on A 172 it was 20 µM; in the assay with U-87 MG [3], 15.1 µM; in assay [1] it was 0.74 µM. Further, the “inhibition (INH)” value in the assay with U-87 MG [5] was above 50%.
Turning to `O=C(O)c1cccc(/C=C/C(=O)c2ccc(N3CCOCC3)cc2)c1`, the IC50 in assay [1] was above 100 µM.
